Reference: ChEMBL document CHEMBL1649392, “Synthesis of substituted 3-amino-N-phenyl-1H-indazole-1-carboxamides endowed with antiproliferative activity” (Eur J Med Chem, 2011)

Columns and labels:
Format in all cases: functional
[1] = Antiproliferative activity against human […] cells after 48 hrs by sulforhodamine B assay; conditions: for CC50: read-out: LC50 (the source's name)
Outline: (§1)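 NCI 60-cell-line panel covering nine cancer types (leukemia, non-small cell lung, colon, CNS, melanoma, ovarian, renal, prostate, breast). Compounds were first tested at a single dose, then in a five-dose screen (series starting 0.01, 0.1 …) if they met NCI threshold criteria. Reported per line: GI50 (molar concentration inhibiting 50% net growth), TGI (total growth inhibition) and LC50 (50% net cell death).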

NCI-H23 = assay: Antiproliferative activity against human NCI-H23 cells after 48 hrs by sulforhodamine B assay; conditions: NCI-H23, 48 h; for CC50: read-out: LC50 (the source's name); outline: as §1
NCI-H226 = assay: Antiproliferative activity against human NCI-H226 cells after 48 hrs by sulforhodamine B assay; conditions: NCI-H226, 48 h; for CC50: read-out: LC50 (the source's name); outline: as §1
HCT-15 = assay: Antiproliferative activity against human HCT15 cells after 48 hrs by sulforhodamine B assay; conditions: HCT-15, 48 h; outline: as §1
CAKI-1 = assay: Antiproliferative activity against human Caki1 cells after 48 hrs by sulforhodamine B assay; conditions: CAKI-1, 48 h; for CC50: read-out: LC50 (the source's name); outline: as §1
SNB-19 = assay: Antiproliferative activity against human SNB19 cells after 48 hrs by sulforhodamine B assay; conditions: SNB-19, 48 h; for CC50: read-out: LC50 (the source's name); outline: as §1
HCC 2998 = assay: Antiproliferative activity against human HCC2998 cells after 48 hrs by sulforhodamine B assay; conditions: HCC 2998, 48 h; for CC50: read-out: LC50 (the source's name); outline: as §1
M14 = assay: Antiproliferative activity against human M14 cells after 48 hrs by sulforhodamine B assay; conditions: M14, 48 h; for CC50: read-out: LC50 (the source's name); outline: as §1
NCI-H322M = assay: Antiproliferative activity against human NCI-H322M cells after 48 hrs by sulforhodamine B assay; conditions: for CC50: read-out: LC50 (the source's name); outline: as §1
SN12C = assay: Antiproliferative activity against human SN12C cells after 48 hrs by sulforhodamine B assay; conditions: for CC50: read-out: LC50 (the source's name); outline: as §1
Malme-3M = assay: Antiproliferative activity against human MALME-3M cells after 48 hrs by sulforhodamine B assay; outline: as §1
OVCAR-3 = assay: Antiproliferative activity against human OVCAR3 cells after 48 hrs by sulforhodamine B assay; conditions: OVCAR-3, 48 h; for CC50: read-out: LC50 (the source's name); outline: as §1
A498 = assay: Antiproliferative activity against human A498 cells after 48 hrs by sulforhodamine B assay; conditions: A498, 48 h; for CC50: read-out: LC50 (the source's name); outline: as §1
SK-OV-3 = assay: Antiproliferative activity against human SKOV3 cells after 48 hrs by sulforhodamine B assay; conditions: SK-OV-3, 48 h; for CC50: read-out: LC50 (the source's name); outline: as §1
ACHN = assay: Antiproliferative activity against human ACHN cells after 48 hrs by sulforhodamine B assay; conditions: for CC50: read-out: LC50 (the source's name); outline: as §1
MOLT-4 = assay: Antiproliferative activity against human MOLT4 cells after 48 hrs by sulforhodamine B assay; conditions: MOLT-4, 48 h; for CC50: read-out: LC50 (the source's name); outline: as §1
K562 = assay: Antiproliferative activity against human K562 cells after 48 hrs by sulforhodamine B assay; conditions: K562, 48 h; outline: as §1
NCI-H522 = assay: Antiproliferative activity against human NCI-H522 cells after 48 hrs by sulforhodamine B assay; conditions: NCI-H522, 48 h; outline: as §1
KM12 = assay: Antiproliferative activity against human KM12 cells after 48 hrs by sulforhodamine B assay; conditions: KM12, 48 h; for CC50: read-out: LC50 (the source's name); outline: as §1
OVCAR-4 = assay: Antiproliferative activity against human OVCAR4 cells after 48 hrs by sulforhodamine B assay; conditions: OVCAR-4, 48 h; for CC50: read-out: LC50 (the source's name); outline: as §1
HOP-92 = assay: Antiproliferative activity against human HOP92 cells after 48 hrs by sulforhodamine B assay; conditions: HOP-92, 48 h; outline: as §1
OVCAR-8 = assay: Antiproliferative activity against human OVCAR8 cells after 48 hrs by sulforhodamine B assay; conditions: OVCAR-8, 48 h; for CC50: read-out: LC50 (the source's name); outline: as §1
HCT-116 = assay: Antiproliferative activity against human HCT116 cells after 48 hrs by sulforhodamine B assay; conditions: HCT-116, 48 h; outline: as §1
RXF 393 = assay: Antiproliferative activity against human RXF393 cells after 48 hrs by sulforhodamine B assay; conditions: RXF 393, 48 h; for CC50: read-out: LC50 (the source's name); outline: as §1
UACC-257 = assay: Antiproliferative activity against human UACC257 cells after 48 hrs by sulforhodamine B assay; conditions: UACC-257, 48 h; for CC50: read-out: LC50 (the source's name)
Outline: (§2)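 NCI 60-cell-line panel screen: single dose 10 µM first, then 5-dose testing (0.01, 0.1, … molar series). For each line, GI50 is the molar concentration giving 50% inhibition of net cell growth, TGI gives total inhibition of net growth, and LC50 gives 50% net cell death. Method follows the NCI DTP protocol.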

SNB-75 = assay: Antiproliferative activity against human SNB75 cells after 48 hrs by sulforhodamine B assay; conditions: SNB-75, 48 h; outline: as §1
UO-31 = assay: Antiproliferative activity against human UO31 cells after 48 hrs by sulforhodamine B assay; conditions: UO-31, 48 h; for CC50: read-out: LC50 (the source's name); outline: as §2
SF-268 = assay: Antiproliferative activity against human SF268 cells after 48 hrs by sulforhodamine B assay; conditions: SF-268, 48 h; for CC50: read-out: LC50 (the source's name); outline: as §1
COLO 205 = assay: Antiproliferative activity against human COLO205 cells after 48 hrs by sulforhodamine B assay; conditions: COLO 205, 48 h; outline: as §1
SK-MEL-2 = assay: Antiproliferative activity against human SK-MEL-2 cells after 48 hrs by sulforhodamine B assay; conditions: SK-MEL-2, 48 h; for CC50: read-out: LC50 (the source's name); outline: as §1
OVCAR-5 = assay: Antiproliferative activity against human OVCAR5 cells after 48 hrs by sulforhodamine B assay; conditions: OVCAR-5, 48 h; for CC50: read-out: LC50 (the source's name); outline: as §1

## Nc1nn(C(=O)Nc2ccc(Cc3ccccc3)cc2)c2ccccc12
[1]
  GI50: 1.86 µM
  TGI: 25.8 µM
  CC50: 84 µM
NCI-H23
  TGI: 83.5 µM
  CC50: > 100 µM
NCI-H226
  TGI: 58.2 µM
  CC50: > 100 µM
HCT-15
  LC50 (concentration causing 50% net cell death): > 100 µM
  TGI: > 100 µM
CAKI-1
  TGI: 58 µM
  CC50: > 100 µM
SNB-19
  TGI: > 100 µM
  CC50: > 100 µM
HCC 2998
  TGI: 35.9 µM
  CC50: > 100 µM
M14
  TGI: > 100 µM
  CC50: > 100 µM
NCI-H322M
  TGI: > 100 µM
  CC50: > 100 µM
SN12C
  TGI: 28 µM
  CC50: 60.6 µM
Malme-3M
  LC50 (concentration causing 50% net cell death): > 100 µM
  TGI: 64.1 µM
OVCAR-3
  TGI: 63.1 µM
  CC50: > 100 µM
A498
  TGI: 31.5 µM
  CC50: 59.6 µM
SK-OV-3
  TGI: > 100 µM
  CC50: > 100 µM
ACHN
  CC50: > 100 µM
MOLT-4
  CC50: > 100 µM
K562
  GI50: 1.2 µM
  LC50 (concentration causing 50% net cell death): > 100 µM
NCI-H522
  GI50: 2.9 µM
  LC50 (concentration causing 50% net cell death): > 100 µM
  TGI: > 100 µM
KM12
  TGI: > 100 µM
  CC50: > 100 µM
OVCAR-4
  TGI: 40.4 µM
  CC50: > 100 µM
HOP-92
  LC50: > 100 µM
  TGI: 42.6 µM
OVCAR-8
  TGI: 63.9 µM
  CC50: > 100 µM
HCT-116
  LC50 (concentration causing 50% net cell death): > 100 µM
  TGI: > 100 µM
RXF 393
  TGI: 58.2 µM
  CC50: > 100 µM
UACC-257
  GI50: 10 µM
  TGI: 50.9 µM
  CC50: > 100 µM
SNB-75
  GI50: 17 µM
  LC50 (concentration causing 50% net cell death): > 100 µM
  TGI: 47.4 µM
UO-31
  TGI: > 100 µM
  CC50: > 100 µM
SF-268
  TGI: 32.3 µM
  CC50: > 100 µM
COLO 205
  LC50 (concentration causing 50% net cell death): > 100 µM
  TGI: 37.7 µM
SK-MEL-2
  TGI: > 100 µM
  CC50: > 100 µM
OVCAR-5
  TGI: > 100 µM
  CC50: > 100 µM

## Nc1ccc2c(c1)c(N)nn2C(=O)Nc1ccc(Cc2ccccc2)cc1
[1]
  GI50: 5.14 µM
  TGI: 35 µM
  CC50: > 100 µM
NCI-H23
  GI50: 16.9 µM
  TGI: 39.5 µM
  CC50: 92.4 µM
NCI-H226
  GI50: 16.1 µM
  TGI: 38.3 µM
  CC50: 91.4 µM
HCT-15
  GI50: 2.75 µM
  LC50 (concentration causing 50% net cell death): 50.5 µM
  TGI: 14.2 µM
CAKI-1
  GI50: 4.3 µM
  TGI: 26.8 µM
  CC50: > 100 µM
SNB-19
  GI50: 13.9 µM
  TGI: 27.3 µM
  CC50: 53.6 µM
HCC 2998
  GI50: 4.17 µM
  TGI: 14.8 µM
  CC50: 40.9 µM
M14
  GI50: 4.59 µM
  TGI: 17.8 µM
  CC50: 51.9 µM
NCI-H322M
  GI50: 13 µM
  TGI: 27.5 µM
  CC50: 58.3 µM
SN12C
  GI50: 13.4 µM
  TGI: 30.9 µM
  CC50: 71.1 µM
Malme-3M
  GI50: 18 µM
  LC50 (concentration causing 50% net cell death): > 100 µM
  TGI: 89.8 µM
OVCAR-3
  GI50: 12.1 µM
  TGI: 28.3 µM
  CC50: 66.7 µM
A498
  GI50: 14.4 µM
  TGI: 28.4 µM
  CC50: 56.1 µM
SK-OV-3
  GI50: 15.3 µM
  TGI: 37.7 µM
  CC50: 92.8 µM
ACHN
  GI50: 3.37 µM
  TGI: 13.7 µM
  CC50: 39.6 µM
MOLT-4
  GI50: 4.48 µM
  TGI: 24.3 µM
  CC50: > 100 µM
K562
  GI50: 2.24 µM
  LC50 (concentration causing 50% net cell death): > 100 µM
  TGI: 11.4 µM
NCI-H522
  GI50: 14.7 µM
  LC50 (concentration causing 50% net cell death): > 100 µM
  TGI: 39.6 µM
KM12
  GI50: 3.34 µM
  TGI: 15.1 µM
  CC50: 41.3 µM
OVCAR-4
  GI50: 8.29 µM
  TGI: 24.1 µM
  CC50: 63.2 µM
HOP-92
  GI50: 10.4 µM
  LC50: 57.4 µM
  TGI: 24.4 µM
OVCAR-8
  GI50: 20.2 µM
  TGI: > 100 µM
  CC50: > 100 µM
HCT-116
  GI50: 6.79 µM
  LC50 (concentration causing 50% net cell death): 50 µM
  TGI: 20.8 µM
RXF 393
  GI50: 21.4 µM
  TGI: 43.9 µM
  CC50: 90.1 µM
UACC-257
  GI50: 14.5 µM
  TGI: 29.7 µM
  CC50: 60.8 µM
SNB-75
  GI50: 17.4 µM
  LC50 (concentration causing 50% net cell death): 57.1 µM
  TGI: 31.5 µM
UO-31
  GI50: 4.72 µM
  TGI: 32.6 µM
  CC50: > 100 µM
SF-268
  GI50: 13 µM
  TGI: 30.7 µM
  CC50: 72.5 µM
COLO 205
  GI50: 13.1 µM
  LC50 (concentration causing 50% net cell death): 53.9 µM
  TGI: 26.5 µM
SK-MEL-2
  GI50: 26.1 µM
  TGI: 48.5 µM
  CC50: 90.1 µM
OVCAR-5
  GI50: 22.6 µM
  TGI: 60.5 µM
  CC50: > 100 µM
